Assay results as given in ChEMBL document CHEMBL1138525 (J Med Chem, 2009).
Activity calls are given as the source filed them. The rule behind the calls is not given here.

Columns and labels:
Assay type in all cases: functional, cell-based
P2Y purinoceptor 2 [1] = target: P2Y purinoceptor 2 (Homo sapiens, UniProt P41231, Y118A); assay: Agonist activity at N-terminal HA epitope-tagged human P2Y2 receptor Y118A mutant expressed in human 1321N1 cells assessed as increase in intracellular calcium level
Sequence of P2Y purinoceptor 2 (Homo sapiens, UniProt P41231, Y118A) (P41231 whole entry Y118A): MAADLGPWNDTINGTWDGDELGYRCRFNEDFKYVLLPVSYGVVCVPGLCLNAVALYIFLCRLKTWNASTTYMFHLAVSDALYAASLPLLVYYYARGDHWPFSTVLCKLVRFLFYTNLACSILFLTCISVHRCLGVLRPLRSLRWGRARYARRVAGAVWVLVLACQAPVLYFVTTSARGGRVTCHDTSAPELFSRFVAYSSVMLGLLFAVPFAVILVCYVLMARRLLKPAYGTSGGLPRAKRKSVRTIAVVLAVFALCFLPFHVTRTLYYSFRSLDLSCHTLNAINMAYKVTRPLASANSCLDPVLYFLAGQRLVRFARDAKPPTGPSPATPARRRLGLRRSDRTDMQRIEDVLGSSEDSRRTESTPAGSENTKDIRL
Outline: (§1)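 1321N1 astrocytoma cells stably expressing mutant receptor (retroviral transfection, G418 selection), loaded with Oregon Green BAPTA-1/AM in Krebs-HEPES pH 7.4 for 1 h at room temperature. Plated at 150000 cells/well and held 20 min at 28 °C in the dark. Efficacy relative to 100 µM carbachol.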

[2] = system: P2Y purinoceptor 2 (Homo sapiens), P41231 [Y114A]; assay: Agonist activity at N-terminal HA epitope-tagged human P2Y2 receptor Y114A mutant expressed in human 1321N1 cells assessed as increase in intracellular calcium level relative to carbachol
Sequence of P2Y purinoceptor 2 (Homo sapiens), P41231 [Y114A] (P41231 whole entry Y114A): as the sequence (P41231 whole entry Y118A) above, with Y114A, A118Y counted along it
Outline: (§2)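 Retrovirally transduced stable 1321N1 astrocytoma lines (wild-type lines of differing expression, or mutants) in suspension, loaded with Oregon Green BAPTA-1/AM for 1 h at room temperature. Cells were plated at 150000 per well in Krebs-HEPES pH 7.4 and held 20 min at 28 °C in the dark. Agonist was then injected, with fluorescence read at ex 485/em 520 nm for 60 × 0.4 s.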

[3] = system: P2Y purinoceptor 2 (Homo sapiens), P41231 [R272A]; assay: Agonist activity at N-terminal HA epitope-tagged human P2Y2 receptor R272A mutant expressed in human 1321N1 cells assessed as increase in intracellular calcium level relative to carbachol; outline: as §2
Sequence of P2Y purinoceptor 2 (Homo sapiens), P41231 [R272A] (P41231 whole entry R272A): as the sequence (P41231 whole entry Y118A) above, with A118Y, R272A counted along it

P2Y purinoceptor 2 [4] = target: P2Y purinoceptor 2 (Homo sapiens, UniProt P41231, Y114A); assay: Agonist activity at N-terminal HA epitope-tagged human P2Y2 receptor Y114A mutant expressed in human 1321N1 cells assessed as increase in intracellular calcium level; outline: as §1
Sequence of P2Y purinoceptor 2 (Homo sapiens, UniProt P41231, Y114A) (P41231 whole entry Y114A): as the sequence (P41231 whole entry Y118A) above, with Y114A, A118Y counted along it

P2Y purinoceptor 2 [5] = target: P2Y purinoceptor 2 (Homo sapiens, UniProt P41231, Y198A); assay: Agonist activity at N-terminal HA epitope-tagged human P2Y2 receptor Y198A mutant expressed in human 1321N1 cells assessed as increase in intracellular calcium level; outline: as §1
Sequence of P2Y purinoceptor 2 (Homo sapiens, UniProt P41231, Y198A) (P41231 whole entry Y198A): as the sequence (P41231 whole entry Y118A) above, with A118Y, Y198A counted along it

P2Y purinoceptor 2 [6] = target: T1, P2Y purinoceptor 2 (Homo sapiens, UniProt P41231); assay: Agonist activity at N-terminal HA epitope-tagged wild type 4 human P2Y2 receptor expressed in human 1321N1 cells assessed as increase in intracellular calcium level relative to carbachol; outline: as §2
T1 sequence (P41231 whole entry): as the sequence (P41231 whole entry Y118A) above, with A118Y counted along it

P2Y purinoceptor 2 [7] = target: T1, P2Y purinoceptor 2; assay: Agonist activity at N-terminal HA epitope-tagged wild type 3 human P2Y2 receptor expressed in human 1321N1 cells assessed as increase in intracellular calcium level
Outline: (§3)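 Retrovirally transduced stable 1321N1 astrocytoma lines (wild-type lines of differing expression, or mutants) in suspension, loaded with Oregon Green BAPTA-1/AM for 1 h at room temperature. Cells were plated at 150000 per well in Krebs-HEPES pH 7.4 and held 20 min at 28 °C in the dark.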

P2Y purinoceptor 2 [8] = target: P2Y purinoceptor 2 (Homo sapiens, UniProt P41231, C278S); assay: Agonist activity at N-terminal HA epitope-tagged human P2Y2 receptor C278S mutant expressed in human 1321N1 cells assessed as increase in intracellular calcium level; outline: as §1
Sequence of P2Y purinoceptor 2 (Homo sapiens, UniProt P41231, C278S) (P41231 whole entry C278S): as the sequence (P41231 whole entry Y118A) above, with A118Y, C278S counted along it

P2Y purinoceptor 2 [9] = target: P2Y purinoceptor 2 (Homo sapiens, UniProt P41231, R272A); assay: Agonist activity at N-terminal HA epitope-tagged human P2Y2 receptor R272A mutant expressed in human 1321N1 cells assessed as increase in intracellular calcium level; outline: as §1
Sequence of P2Y purinoceptor 2 (Homo sapiens, UniProt P41231, R272A) (P41231 whole entry R272A): as the sequence (P41231 whole entry Y118A) above, with A118Y, R272A counted along it

[10] = system: P2Y purinoceptor 2 (Homo sapiens), P41231 [R194H]; assay: Agonist activity at N-terminal HA epitope-tagged human P2Y2 receptor R194H mutant expressed in human 1321N1 cells assessed as increase in intracellular calcium level relative to carbachol; outline: as §2
Sequence of P2Y purinoceptor 2 (Homo sapiens), P41231 [R194H] (P41231 whole entry R194H): as the sequence (P41231 whole entry Y118A) above, with A118Y, R194H counted along it

P2Y purinoceptor 2 [11] = target: P2Y purinoceptor 2 (Homo sapiens, UniProt P41231, S296A); assay: Agonist activity at N-terminal HA epitope-tagged human P2Y2 receptor S296A mutant expressed in human 1321N1 cells assessed as increase in intracellular calcium level; outline: as §3
Sequence of P2Y purinoceptor 2 (Homo sapiens, UniProt P41231, S296A) (P41231 whole entry S296A): as the sequence (P41231 whole entry Y118A) above, with A118Y, S296A counted along it

P2Y purinoceptor 2 [12] = target: P2Y purinoceptor 2 (Homo sapiens, UniProt P41231, R194H); assay: Agonist activity at N-terminal HA epitope-tagged human P2Y2 receptor R194H mutant expressed in human 1321N1 cells assessed as increase in intracellular calcium level; outline: as §1
Sequence of P2Y purinoceptor 2 (Homo sapiens, UniProt P41231, R194H) (P41231 whole entry R194H): as the sequence (P41231 whole entry Y118A) above, with A118Y, R194H counted along it

[13] = system: P2Y purinoceptor 2 (Homo sapiens), P41231 [R177A]; assay: Agonist activity at N-terminal HA epitope-tagged human P2Y2 receptor R177A mutant expressed in human 1321N1 cells assessed as increase in intracellular calcium level relative to carbachol; outline: as §2
Sequence of P2Y purinoceptor 2 (Homo sapiens), P41231 [R177A] (P41231 whole entry R177A): as the sequence (P41231 whole entry Y118A) above, with A118Y, R177A counted along it

P2Y purinoceptor 2 [14] = target: P2Y purinoceptor 2 (Homo sapiens, UniProt P41231, R177A/R180A); assay: Agonist activity at N-terminal HA epitope-tagged human P2Y2 receptor R177A_R180A double mutant expressed in human 1321N1 cells assessed as increase in intracellular calcium level; outline: as §1
Sequence of P2Y purinoceptor 2 (Homo sapiens, UniProt P41231, R177A/R180A) (P41231 whole entry R177A/R180A): as the sequence (P41231 whole entry Y118A) above, with A118Y, R177A, R180A counted along it

P2Y purinoceptor 2 [15] = target: T1, P2Y purinoceptor 2; assay: Agonist activity at N-terminal HA epitope-tagged wild type 4 human P2Y2 receptor expressed in human 1321N1 cells assessed as increase in intracellular calcium level; outline: as §3
P2Y purinoceptor 2 [16] = target: T1, P2Y purinoceptor 2; assay: Agonist activity at N-terminal HA epitope-tagged wild type 3 human P2Y2 receptor expressed in human 1321N1 cells assessed as increase in intracellular calcium level relative to carbachol; outline: as §2
[17] = system: P2Y purinoceptor 2 (Homo sapiens), P41231 [S296A]; assay: Agonist activity at N-terminal HA epitope-tagged human P2Y2 receptor S296A mutant expressed in human 1321N1 cells assessed as increase in intracellular calcium level relative to carbachol; outline: as §2
Sequence of P2Y purinoceptor 2 (Homo sapiens), P41231 [S296A] (P41231 whole entry S296A): as the sequence (P41231 whole entry Y118A) above, with A118Y, S296A counted along it

[18] = system: P2Y purinoceptor 2 (Homo sapiens), P41231 [Y118A]; assay: Agonist activity at N-terminal HA epitope-tagged human P2Y2 receptor Y118A mutant expressed in human 1321N1 cells assessed as increase in intracellular calcium level relative to carbachol; outline: as §2
Sequence of P2Y purinoceptor 2 (Homo sapiens), P41231 [Y118A] (P41231 whole entry Y118A): as the sequence (P41231 whole entry Y118A) above

[19] = system: P2Y purinoceptor 2 (Homo sapiens), P41231 [Y198A]; assay: Agonist activity at N-terminal HA epitope-tagged human P2Y2 receptor Y198A mutant expressed in human 1321N1 cells assessed as increase in intracellular calcium level relative to carbachol; outline: as §2
Sequence of P2Y purinoceptor 2 (Homo sapiens), P41231 [Y198A] (P41231 whole entry Y198A): as the sequence (P41231 whole entry Y118A) above, with A118Y, Y198A counted along it

1321-N1 = assay: Effect on intracellular calcium level in non transfected human 1321N1 cells
[20] = system: P2Y purinoceptor 2 (Homo sapiens), P41231 [R180A]; assay: Agonist activity at N-terminal HA epitope-tagged human P2Y2 receptor R180A mutant expressed in human 1321N1 cells assessed as increase in intracellular calcium level relative to carbachol; outline: as §2
Sequence of P2Y purinoceptor 2 (Homo sapiens), P41231 [R180A] (P41231 whole entry R180A): as the sequence (P41231 whole entry Y118A) above, with A118Y, R180A counted along it

[21] = system: P2Y purinoceptor 2 (Homo sapiens), P41231 [C278S]; assay: Agonist activity at N-terminal HA epitope-tagged human P2Y2 receptor C278S mutant expressed in human 1321N1 cells assessed as increase in intracellular calcium level relative to carbachol; outline: as §2
Sequence of P2Y purinoceptor 2 (Homo sapiens), P41231 [C278S] (P41231 whole entry C278S): as the sequence (P41231 whole entry Y118A) above, with A118Y, C278S counted along it

P2Y purinoceptor 2 [22] = target: P2Y purinoceptor 2 (Homo sapiens, UniProt P41231, R177A); assay: Agonist activity at N-terminal HA epitope-tagged human P2Y2 receptor R177A mutant expressed in human 1321N1 cells assessed as increase in intracellular calcium level; outline: as §1
Sequence of P2Y purinoceptor 2 (Homo sapiens, UniProt P41231, R177A) (P41231 whole entry R177A): as the sequence (P41231 whole entry Y118A) above, with A118Y, R177A counted along it

P2Y purinoceptor 2 [23] = target: T1, P2Y purinoceptor 2; assay: Agonist activity at N-terminal HA epitope-tagged wild type human P2Y2 receptor expressed in human 1321N1 cells assessed as increase in intracellular calcium level; outline: as §2
P2Y purinoceptor 2 [24] = target: T1, P2Y purinoceptor 2; assay: Agonist activity at N-terminal HA epitope-tagged wild type 1 human P2Y2 receptor expressed in human 1321N1 cells assessed as increase in intracellular calcium level; outline: as §2
P2Y purinoceptor 2 [25] = target: P2Y purinoceptor 2 (Homo sapiens, UniProt P41231, R180A); assay: Agonist activity at N-terminal HA epitope-tagged human P2Y2 receptor R180A mutant expressed in human 1321N1 cells assessed as increase in intracellular calcium level; outline: as §1
Sequence of P2Y purinoceptor 2 (Homo sapiens, UniProt P41231, R180A) (P41231 whole entry R180A): as the sequence (P41231 whole entry Y118A) above, with A118Y, R180A counted along it

[26] = system: P2Y purinoceptor 2 (Homo sapiens), P41231 [R177A,R180A]; assay: Agonist activity at N-terminal HA epitope-tagged human P2Y2 receptor R177A_R180A double mutant expressed in human 1321N1 cells assessed as increase in intracellular calcium level relative to carbachol; outline: as §2
Sequence of P2Y purinoceptor 2 (Homo sapiens), P41231 [R177A,R180A] (P41231 whole entry R177A/R180A): as the sequence (P41231 whole entry Y118A) above, with A118Y, R177A, R180A counted along it

**Q.** `O=c1ccn([C@@H]2O[C@H](COP(=O)(O)OP(=O)(O)OP(=O)(O)O)[C@@H](O)[C@H]2O)c(=O)[nH]1` [URIDINE TRIPHOSPHATE] was tested. Which EC50 (P2Y purinoceptor 2 [1]) did it give?
**A.** 157 nM

**Q.** And the Efficacy [2]?
**A.** 107%

**Q.** And the Efficacy [3]?
**A.** 99%

**Q.** And the EC50 (P2Y purinoceptor 2 [4])?
**A.** 37.2 nM

**Q.** What about the EC50 (P2Y purinoceptor 2 [5]) of the same compound?
**A.** 108 nM

**Q.** What about the Efficacy (P2Y purinoceptor 2 [6]) of the same compound?
**A.** 138%

**Q.** What about the EC50 (P2Y purinoceptor 2 [7]) of the same compound?
**A.** 80.4 nM

**Q.** What about the EC50 (P2Y purinoceptor 2 [8]) of the same compound?
**A.** 2090 nM

**Q.** And the EC50 (P2Y purinoceptor 2 [9])?
**A.** 20600 nM

**Q.** And the Efficacy [10]?
**A.** 127%

**Q.** What about the EC50 (P2Y purinoceptor 2 [11]) of the same compound?
**A.** > 300000 nM

**Q.** What about the EC50 (P2Y purinoceptor 2 [12]) of the same compound?
**A.** 121 nM

**Q.** And the Efficacy [13]?
**A.** 133%

**Q.** What about the EC50 (P2Y purinoceptor 2 [14]) of the same compound?
**A.** 123 nM

**Q.** And the EC50 (P2Y purinoceptor 2 [15])?
**A.** 59 nM

**Q.** What about the Efficacy (P2Y purinoceptor 2 [16]) of the same compound?
**A.** 100%

**Q.** And the Efficacy [17]?
**A.** 3%

**Q.** What about the Efficacy [18] of the same compound?
**A.** 43%

**Q.** What about the Efficacy [19] of the same compound?
**A.** 128%

**Q.** And the Activity (1321-N1)?
**A.** inactive

**Q.** And the Efficacy [20]?
**A.** 130%

**Q.** What about the Efficacy [21] of the same compound?
**A.** 86%

**Q.** What about the EC50 (P2Y purinoceptor 2 [22]) of the same compound?
**A.** 50.1 nM

**Q.** What about the Activity (P2Y purinoceptor 2 [23]) of the same compound?
**A.** Dose-dependent effect

**Q.** And the EC50 (P2Y purinoceptor 2 [24])?
**A.** 781 nM

**Q.** What about the EC50 (P2Y purinoceptor 2 [25]) of the same compound?
**A.** 138 nM

**Q.** What about the Efficacy [26] of the same compound?
**A.** 109%
